# Source: PubChem BioAssay (several laboratories)
# Only some compounds are listed: those with a hit (about 4.8% of all), similar ones and a draw of the others.
# 697 NFkB inh: inhibitors of PMA/ionomycin-induced NF-kB reporter, 697 cells, primary screen, B-cell NF-kB inhibitor project, cell-based, luminescence, uHTS; 697 B-cell NF-kB luciferase reporter, 16 h; inhibition, % at 4 µM; 0.33% of 330,000 active; AID 435022, 2010; in the data active = inhibition above about 35%
# Jurkat NFkB inh: inhibitors of induced NF-kB luciferase reporter, primary screen, TCR NF-kB activation inhibitor project, cell-based, luminescence, uHTS; Jurkat, PMA/ionomycin-induced NF-kB luciferase reporter; 0.53% of 330,000 active; inhibition, % at 4 µM; AID 435003, 2010; in the data active = inhibition above about 50%
# HSF1 activator: HSF-1 activators, primary screen, NIH3T3-HGL cells, MG132 stress, luminescence, single point; activation, % at 9 µM; NIH3T3-HGL HSF-1 luciferase reporter, 8 h; 100% = twice DMSO control signal; 1.7% of 300,000 active;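 active = mean replicate activation of at least 50% with a set share of replicates each reaching 50%; inconclusive = only one of those two conditions met; inactive = mean below 50% and too few replicates reaching it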
# GPR7 antag: GPR7 receptor antagonists, primary screen, cell-based, fluorescence, single concentration. Neuropeptides B/W receptor type 1 (Homo sapiens), P48145. GPR7-expressing cells, fluorescence antagonist assay. inhibition, % at 4.4 µM. 1.1% of 290,000 active; in the data active = inhibition above about 16%, passing the limit was not always enough;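 also: cells stimulated with the agonist NPW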
# Target sequence (P48145 whole entry, looked up): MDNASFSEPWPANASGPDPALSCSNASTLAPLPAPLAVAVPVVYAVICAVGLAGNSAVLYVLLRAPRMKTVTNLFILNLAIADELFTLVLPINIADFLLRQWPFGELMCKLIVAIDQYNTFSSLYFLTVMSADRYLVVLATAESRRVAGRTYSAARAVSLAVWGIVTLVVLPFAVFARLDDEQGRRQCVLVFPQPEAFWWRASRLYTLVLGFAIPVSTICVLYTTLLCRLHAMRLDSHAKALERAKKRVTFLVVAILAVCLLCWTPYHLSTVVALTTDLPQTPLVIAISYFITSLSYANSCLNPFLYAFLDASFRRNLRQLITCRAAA
# HSF1 inh: HSF1 inhibitors in luciferase reporter cells, primary screen, cell-based, NIH3T3, luminescence; NIH3T3-HGL HSE-luciferase, MG132-induced, luminescence 8 h; active compounds read low; activity change, negative = inhibition, % at 7.5 µM (by protocol); AID 2098, 2009; 0.77% of 300,000 active;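 active = more than half of replicate wells show activity change below -50%, luminescence cut by over half; inconclusive = some wells, but at most half, below -50%; inactive = no replicate well below -50%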;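 also: luciferase reports HSF-1 transcriptional activity via heat shock element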
# T cruzi inh: inhibitors of intracellular T. cruzi growth, primary screen, luminescence, NIH3T3 host cells. T. cruzi beta-gal in NIH3T3, 90 h. inhibition, % (concentration not given with the values). 1.4% of 300,000 active. AID 1885, 2009;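 active = mean inhibition across valid replicates above about 55%, limit read from the data; inconclusive = mean below that limit but half or more replicates reach it; inactive = mean below it, under half of replicates reach it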;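 also: signal also drops with host cell toxicity which is not excluded here; higher percent means less beta-gal luminescence so fewer parasites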
#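 System: Mouse NIH/3T3 fibroblasts infected with β-gal-expressing T. cruzi Tulahuen C4 | Quantity: NIH/3T3 cells, 5,000 per well | Reagent: 5000 reporter trypomastigotes per well | Dosing: Compound pinned at 50 nL/well, DMSO | Schedule: 3 h host attachment, then at least 90 h co-culture | Detection: GalScreen luminescence, 60 min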
# Numbers stand for hits; - = inactive; ? = inconclusive; . = no result given.
SMILES,697 NFkB inh,Jurkat NFkB inh,HSF1 activator,GPR7 antag,HSF1 inh,T cruzi inh
CCCCN(C)C(=O)C1CCC(CNS(=O)(=O)c2ccc3c(c2)CC(C)N3C(=O)C2CC2)CC1 (stereo not drawn),-,-,60.8,-,-,-
CC1CCN(C2=NC(=O)/C(=C/c3cn(-c4ccccc4)nc3-c3cccc(S(=O)(=O)N(C)C)c3)S2)CC1,-,-,-,-,-,-
COc1cnc(-c2ccccn2)nc1Sc1ccccc1,-,-,-,-,-,65
CCCCSc1nc(C)cc(SCC(=O)N/N=C/c2cccc(OC)c2O)n1,-,-,84,-,-,-
Cc1cccc(Cc2nnc(CCC(=O)N3CCCCC3c3nccs3)o2)c1 (stereo not drawn),-,-,-,-,-,-
Nc1nn(-c2cccc(F)n2)cc1-c1ccccc1,-,-,61.6,-,-,-
Cc1cc(C)cc(N(CC(=O)Nc2ccc(Br)cc2)S(=O)(=O)c2c(C)[nH]c(=O)[nH]c2=O)c1,-,-,-,-,-63,-
COc1ccc(C(=S)Nc2ccc(C)cc2)cc1,-,-,63,-,-,-
N#CC1=C2SCC(O)(c3ccccc3)N2C(=O)CC1c1ccccc1F (stereo not drawn),-,-,-,-,-,-
O=C(/C(=N/N=C/c1ccc(O)c(O)c1)c1ccccc1)c1ccccc1,-,-,90,-,-,-
Cc1nnc(SCC(=O)NCC2COc3ccccc3O2)s1 (stereo not drawn),-,-,.,.,.,.
Cn1c(-c2cnn(-c3ccccc3)c2-n2cccc2)n[nH]c1=S,-,-,-,-,-,-
CSCCC(NC(=O)c1ccccc1Cl)C(=O)N1CCCCC1 (stereo not drawn),-,-,.,.,.,.
COc1ccc(-c2nnc(-c3cccs3)o2)cc1OC,-,-,60,-,-,-
O=[N+]([O-])c1cc(-c2csc(NC(CO)c3nc4ccccc4n3CCOCCO)n2)ccc1Cl (stereo not drawn),-,-,-,.,-,-
O=C(NNC(=S)NCc1ccccc1)c1ccccc1OC(F)F,-,-,-,-,-,-
COc1ccc(C2CC(=O)C3=C(C2)Nc2ncnn2C3c2ccccc2)cc1 (stereo not drawn),-,-,81,-,-,-
COC(=O)C(Cc1cnc(Cl)s1)(C(=O)OC)c1ccc([N+](=O)[O-])cc1[N+](=O)[O-],-,-,-,-,-,57
COc1cccc(-c2csc3nnc(SCC(=O)c4ccc(NC(C)=O)cc4)n23)c1,-,-,.,-,.,.
CCOC(=O)c1c(NC(=O)CSc2nnnn2-c2ccccc2)sc2c1CC(C)(C)NC2(C)C,-,-,-,-,-,73
C/C(CC(=O)Nc1ccc2ccccc2c1)=N\NC(=O)c1ccc(O)c(O)c1,-,-,55.4,-,-,-
CC1CCN(S(=O)(=O)c2ccc(N=NC3=C(O)CC(C)(C)CC3=O)cc2)CC1,-,-,-,-,-,-
NC(N)=NS(=O)(=O)c1ccc(NC(=S)NC(=O)c2ccc(Br)cc2)cc1,-,-,114,-,-,-
CCOc1cc(CNCCc2ccc(S(N)(=O)=O)cc2)ccc1OCc1ccccc1,.,.,-,-,-,-
COc1ccc(-c2cc(C(F)F)n3ncc(C(=O)N4CCN(C(=O)c5ccco5)CC4)c3n2)cc1,-,-,-,-,-,-
SMILES,697 NFkB inh,Jurkat NFkB inh,HSF1 activator,GPR7 antag,HSF1 inh,T cruzi inh
O=C(COC(=O)C1=COCCO1)NC1CCCCCCC1,-,-,-,-,-,-
Cc1csc(-c2cnn(-c3ccccc3)c2NC(=O)c2cccc(C(F)(F)F)c2)n1,-,-,81,-,-,-
Cc1nnc(NCCc2ccccc2)c2ccccc12,-,-,54,-,-,-
Fc1cnc(Cl)nc1N1CCN(c2ccccc2)CC1,-,-,-,-,-,-
Nn1c(SCc2ccc(Br)cc2)nnc1-c1ccncc1,-,-,-,-,-,-
COc1ccc(-c2noc(-c3ccccc3C(=O)Nc3cccnc3)n2)cc1OC,-,-,-,-,-,-
Oc1ccc2ccccc2c1CN1CCN(C/C=C/c2ccccc2)CC1,-,-,185,-,-,-
N#C/C(=C\C=C\c1ccccc1[N+](=O)[O-])C(=O)NCc1ccccc1,-,-,94,-,-,-
C1=C(c2ccc(-c3ccccc3)cc2)Nc2ncnn2C1c1ccco1 (stereo not drawn),.,.,.,26,.,.
CCCOc1ccc(-c2c(C(=O)N/N=C/c3ccccc3OCC)nnn2-c2nonc2N)cc1,-,-,-,-,-69,-
Cc1cccc(NC(=O)c2cc(Cl)nc3ccccc23)n1,-,-,-,-,-,-
O=C(OCC(=O)N1CCCCC1)c1cccs1,-,-,.,.,.,.
O=C(c1cc2c(s1)CCCC2)N1CCN(Cc2ccc3c(c2)OCO3)CC1,-,-,-,-,-,-
O=c1cc(N2CCN(Cc3ccccc3)CC2)[nH]c(=O)n1-c1ccc(Br)cc1,-,-,-,-,-,-
COc1ccc(Br)cc1CN1CCN(C(=O)c2cccc(F)c2)CC1,-,-,-,-,-,-
COC(=O)c1c(C)n(-c2ccc(OC)cc2)c2ccc(O)cc12,-,-,-,-,-,-
Cc1cccc(OCC(=O)Nc2cccc(C(=O)NCC(C)C)c2)c1,-,-,-,-,-80.6,-
COc1ccccc1CNC(=O)COC(=O)c1cc(=O)c2ccccc2o1,-,-,.,.,.,.
CCN(C1CCCCC1)S(=O)(=O)c1ccc(S(=O)(=O)N(CC(=O)Nc2ccccc2)C2CC2)cc1,-,-,-,-,-,55.4
O=C(Nc1ccc(F)cc1)N1CCOCC1,-,-,-,-,-53,-
CC1=NN(C(N)=S)C(C)(C)C1,-,-,-,-,-55,-
Nc1nonc1-n1nnc(C(=O)N/N=C/c2cc(Br)ccc2O)c1CNc1ccccc1,-,-,-,-,-,59
Cc1csc2c(N3CCN(C(=S)Nc4ccc(F)cc4F)CC3)ncnc12,-,-,-,-,-,.
S=c1[nH]nc(-c2cc3ccccc3o2)n1Cc1ccccc1,-,-,-,-,-,-
CCn1c(C(=O)N2CCc3ccccc3C2)cc2oc3ccccc3c21,-,-,-,-,-,-
O=C(Nc1cccc([N+](=O)[O-])c1)C12CC3CC(C1)CC(n1cnc([N+](=O)[O-])n1)(C3)C2,-,-,-,-,-,64
CN1CCN(C(c2ccc(C(F)(F)F)cc2)c2cc(Cl)c3cccnc3c2O)CC1 (stereo not drawn),-,-,-,-,-,59
COc1ccccc1Nc1nc(NCCCCO)nc(N2CCCC2)n1,-,-,-,.,-,-
CC(=O)NCCC(=O)Nc1nc(-c2cccs2)c(-c2cccs2)s1,-,-,182,-,-,-
COc1cc2c(cc1OC)C(NC(=O)c1ccc(C)cc1)CC2=O (stereo not drawn),-,-,-,-,-,-
